“Also recorded” adds a separate entry of the source. Where no end group is shown, it is not given here. [ ]: non-standard residue; d: D form. Nle = CCCC[C@H](N)C(=O)O; Nva = CCC[C@H](N)C(=O)O; Aib = CC(C)(N)C(=O)O
Tests used:
[1] = test system: Aβ1–42 toxicity in PC-12 cells; experiment: MTT cell viability assay, Aβ1–42 co-incubated with tetrapeptides; format: cell-based; details: calculated from OD570 of MTT assay in PC-12 cells
Outline: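 PC-12 cells were grown in F-12K with 5% FBS and 10% horse serum and used at 70% confluence. For the assay, medium was switched to F-12K with 10% FBS, and cells were seeded at 17 000/well overnight. Monomerized Aβ1–42 was added with test peptide (DMSO stock diluted in PBS; 1:1, 1:5, 1:10) for 6 h. MTT was then added for 4 h, followed by DMSO solubilization and OD570. Inhibition % = 100×(OD peptide+Aβ − OD Aβ)/(OD control − OD Aβ).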

Aβ1–42 [2] = biological target: T1, Aβ1–42 (Homo sapiens, UniProt P05067); experiment: Electron microscopy; details: HRTEM and STEM, Aβ1–42/test peptide 1:5, 37 °C, 72 h
T1 sequence (P05067 672-713): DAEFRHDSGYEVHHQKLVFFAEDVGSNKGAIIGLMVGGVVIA
Outline: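 HFIP-treated Aβ1–42 (50 μM in 10 mM sodium phosphate buffer, pH 7.4) mixed in equal volumes with test or control tetrapeptide (250 μM, from DMSO stock) to give 1:5, then held 72 h at 37 °C. Peptides alone were imaged too. Samples were fixed on carbon-coated copper grids with 0.5% glutaraldehyde, washed in water, negatively stained with 2% uranyl acetate and imaged at 120 keV.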

[3] = Electron microscopy of tetrapeptides incubated alone; format: physicochemical; details: HRTEM and STEM, peptide alone in SPB pH 7.4, 37 °C, 72 h
Outline: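 Test peptide stock (5 mM in DMSO) diluted to 250 μM in 10 mM SPB, pH 7.4, and incubated alone at 37 °C for 72 h. A droplet is fixed on carbon-coated copper grids with 0.5% glutaraldehyde, washed with ultrapure water and negatively stained with 2% uranyl acetate. Grids are imaged by HRTEM/STEM at 120 keV.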

Aβ1–42 [4] = biological target: T1, Aβ1–42; experiment: ThT fluorescence assay of Aβ1–42 aggregation; format: biochemical; details: Aβ1–42 2 μM + peptide 20 μM (1:10), Aβ1–42 alone = 100%, n = 3
Outline: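 Aβ1–42 (2 μM) was incubated with test peptide at 1:10 in wells containing ThT (2.5 μM, glycine-NaOH pH 8.5), at 37 °C with shaking at 200 rpm. Fluorescence (ex 445/em 485 nm) was read at intervals over 7 days. Blank was subtracted, and RFU was normalized to the Aβ1–42-alone rise over ThT alone (100%). Triplicates were averaged.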

[5] = test system: Aβ1–40 toxicity for PC-12 cells; experiment: MTT cell viability assay with Aβ1–40; format: cell-based; details: data not shown
Aβ1–42 [6] = biological target: T1, Aβ1–42; experiment: Circular dichroism secondary structure analysis of Aβ1–42; format: biochemical; details: CD, Aβ1–42/peptide 1:5, 12 h, 37 °C
Outline: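 Aβ1–42 (NaOH stock diluted to 20 μM in sodium phosphate buffer) mixed 1:5 with test peptide (TFE stock diluted to 100 μM), 12 h at 37 °C. Spectra taken at 0 and 12 h, 190–260 nm, 37 °C, 1 mm cell, 50 nm/min, 2 nm bandwidth, averaging 3 scans. Buffer blank and inhibitor-alone spectra subtracted, then deconvolution into secondary-structure percentages.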

Substance | inhibition (%) of Aβ1–42 (2 μM) ([1]; test peptide 2 μM) [%] | inhibition (%) of Aβ1–42 (2 μM) ([1]; test peptide 10 μM) [%] | inhibition (%) of Aβ1–42 (2 μM) ([1]; test peptide 20 μM) [%] | other results
Ile-Val-Ile-Ala [compound 7] | 0 | 3.0 | 2.0 | –
Leu-Val-Ile-Ala [compound 5] | 0 | 0 | 0 | –
Pro-Pro-Ile-Ala [compound 25] | 14.0 | 39.0 | 90.0 | –
Pro-Val-Ile-Ala [compound 9] | 0 | 0 | 0 | –
VVI[dA] [compound 39] | 0 | – | 4.0 | –
VVI[dF] [compound 43] | 0 | 0 | 4.0 | morphology of Aβ1–42 aggregates upon co-incubation (Aβ1–42 [2]): small truncated aggregates were found in bunches; self-aggregation of peptide incubated alone [3]: large clusters of amorphous aggregates
VV[Aib]A [compound 34] | 1.0 | 0 | 11.0 | –
VV[Nle]A [compound 38] | 0 | 0 | 0 | –
VV[Nva]A [compound 37] | 0 | 0 | 1.0 | –
VV[dA]A [compound 27] | 0 | 0 | 11.0 | –
VV[dF]A [compound 35] | 4.0 | 10.0 | 9.0 | –
VV[dI]A [compound 26] | 0 | 0 | 0 | –
VV[dL]A [compound 28] | 0 | 2.0 | 10.0 | –
VV[dP]A [compound 32] | 27.0 | 26.0 | 21.0 | –
VV[dV]A [compound 30] | 0 | 0 | 0 | –
V[Aib]IA [compound 20] | 0 | 22.0 | – | RFU, time-dependent ThT study (Aβ1–42 [4]; at 24 h): 6%; RFU, time-dependent ThT study (Aβ1–42 [4]; at 3 days): 4%; RFU, time-dependent ThT study (Aβ1–42 [4]; at 5 days): 10.9%; RFU, time-dependent ThT study (Aβ1–42 [4]; at 7 days): 11.4%; morphology of Aβ1–42 aggregates upon co-incubation (Aβ1–42 [2]): no such aggregates were formed; inhibition of Aβ1–40 toxicity [5]: did not show inhibition; also recorded: lack of activity; self-aggregation of peptide incubated alone [3]: did not exhibit any self-aggregation; random coil form of Aβ1–42 co-incubated with inhibitor (Aβ1–42 [6]; Aβ1–42 alone at 12 h 42.3%): 58.5%; β-sheet conformation of Aβ1–42 co-incubated with inhibitor (Aβ1–42 [6]; Aβ1–42 alone at 12 h 47.1%): 14.2%
V[dA]IA [compound 13] | 0 | 0 | 0 | –
V[dF]IA [compound 21] | 0 | 5.0 | 0 | –
V[dI]IA [compound 16] | 20.0 | 20.0 | 27.0 | –
V[dL]IA [compound 14] | 5.0 | 0 | 1.0 | –
V[dP]IA [compound 18] | 7.0 | 20.0 | 64.0 | –

Substance | inhibition (%) of Aβ1–42 (2 μM) ([1]; test peptide 2 μM) [%] | inhibition (%) of Aβ1–42 (2 μM) ([1]; test peptide 10 μM) [%] | inhibition (%) of Aβ1–42 (2 μM) ([1]; test peptide 20 μM) [%] | other results
V[dV]IA [compound 12] | 0 | 0 | 0 | –
Val-Ile-Ile-Ala [compound 17] | 0 | 0 | 0 | –
Val-Leu-Ile-Ala [compound 15] | 0 | 0 | 13.0 | –
Val-Pro-Ile-Ala [compound 19] | 16.0 | 17.0 | 24.0 | –
Val-Val-Ile-Ala [compound 1, reference compound] | 8.0 | 30.0 | – | –
Val-Val-Ile-Ile [compound 42] | 24.0 | 27.0 | 29.0 | –
Val-Val-Ile-Leu [compound 41] | 0 | 0 | 0 | –
Val-Val-Ile-Phe [compound 44] | 0 | 0 | 0 | –
Val-Val-Ile-Val [compound 40] | 4.0 | 13.0 | 9.0 | –
Val-Val-Leu-Ala [compound 29] | 10.0 | 0 | 0 | –
Val-Val-Phe-Ala [compound 36] | 0 | 0 | 0 | –
Val-Val-Pro-Ala [compound 33] | 0 | 0 | 3.0 | –
Val-Val-Val-Ala [compound 31] | 0 | 0 | 3.0 | –
[Aib]VIA [compound 10] | 1.0 | 9.0 | 13.0 | –
[Aib][Aib]IA [compound 24] | 13.0 | 18.0 | 73.0 | –
[Nva]VIA [compound 11] | 0 | 0 | 0 | –
[dA]VIA [compound 3] | 0 | 0 | 0 | –
[dI]VIA [compound 6] | 0 | 0 | 0 | –
[dL]VIA [compound 4] | 0 | 0 | 2.0 | –
[dP]VIA [compound 8] | 5.0 | 9.0 | 4.0 | –

Source: publication PMC6645473 (ACS Omega, 2018)
